Assay results reported in PubChem BioAssay.
Some of the results follow. A number with no mark means an inactive call. Active and inactive are the calls of the source.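 How the source made its calls, unless noted: active means mean percent activation of the reporter above a cutoff set as the average over tested compounds plus their standard deviation; inactive means the rest.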

Columns and labels:
[1] = target: Oxysterols receptor LXR-beta (Homo sapiens) (UniProt P55055); assay: nonspecific reporter activation via LXR – cell-based, luminescence, HEK293, H. contortus campaign, counter-screen for hcDAF-12 agonist project, confirmation (AID 743027); details: HEK293 Gal4-LXR tk-luc reporter, 24 h, at 6.8 µM, hits give high values, normalized: DMSO 0%, positive control 100%
Sequence of Oxysterols receptor LXR-beta (Homo sapiens) (P55055 whole entry, looked up, the tested form may be a part): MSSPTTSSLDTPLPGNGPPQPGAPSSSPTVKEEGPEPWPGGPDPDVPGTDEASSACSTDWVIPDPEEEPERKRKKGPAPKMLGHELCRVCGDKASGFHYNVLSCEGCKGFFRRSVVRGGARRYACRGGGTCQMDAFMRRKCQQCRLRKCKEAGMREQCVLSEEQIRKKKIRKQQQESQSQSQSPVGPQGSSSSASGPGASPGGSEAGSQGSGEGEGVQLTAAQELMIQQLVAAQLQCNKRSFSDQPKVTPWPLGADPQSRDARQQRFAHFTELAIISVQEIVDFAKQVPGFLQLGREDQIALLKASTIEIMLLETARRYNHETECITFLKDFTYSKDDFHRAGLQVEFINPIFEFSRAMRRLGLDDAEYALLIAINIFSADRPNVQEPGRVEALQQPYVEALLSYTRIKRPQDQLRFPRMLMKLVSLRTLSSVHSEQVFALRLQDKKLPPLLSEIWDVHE
Outline: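 Assay system: HEK293 Gal4-LXR luciferase reporter cells | Measure: % activation relative to DMSO and positive-control wells | Benchmarks: DMSO-only wells as low, positive-control wells as high | Timing: 24 h compound exposure at 37 °C, 5% CO2 | Detection: Luciferase luminescence read with One-Glo reagent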

[2] = tested on: Nuclear hormone receptor DAF-12 (Haemonchus contortus); assay: hcDAF-12 luciferase reporter activation, retest – cell-based, luminescence, HEK293, lit1-tk-luc, triplicate, confirmation (AID 743032;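 active means mean activation across triplicate tests above the threshold derived from the earlier primary screen, cut at about 5.5% in these data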;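 further: 0% = DMSO only wells and 100% = 3 µM Δ7-dafachronic acid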); details: HEK293 hcDAF-12 lit1-tk-luc reporter, at 6.8 µM, hits give high values, % of Δ7-dafachronic acid response

Compound	activation [1]	activation [2]
CCCc1cc(C(=O)Nc2ccc(Cl)cn2)cs1	1.33%	4.99%
NS(=O)(=O)c1ccc2nc(NC(=O)CS(=O)(=O)c3ccc(F)cc3)sc2c1	-0.28%	3.34%
CNc1nc(Nc2ccc(C)c(Cl)c2)nc(N)c1[N+](=O)[O-]	0.77%	10.9% (active)
CC(C)c1ccc(C=NNc2ccc([N+](=O)[O-])cn2)cc1	1.84%	12% (active)
O=C(/C=C/c1cnc2ccccc2n1)NC1CCCCCC1	0.79%	4.58%
Cc1ccc2cc(/C=N/Nc3ccc(C(=O)O)cc3)c(Cl)nc2c1	0.97%	8.18% (active)
CC(C)(C)OC(=O)N/N=C/c1ccc(C(=O)O)cc1	-0.15%	0.76%
CCn1cc(CN2CCN(CC(C)(C)C)C(CCO)C2)c2ccccc21 (stereo not given)	-0.12%	3.73%
COc1ccc(CNC(=O)c2ccc3oc(C(C)C)nc3c2)cc1	0.72%	2.54%
c1ccc(-c2cc(-c3ccccc3)[nH]n2)cc1	1.43%	15.7% (active)
COc1ccc(C2=NOC(COC(=O)c3ccc4ccccc4n3)C2)cc1 (stereo not given)	0.05%	4.94%
O=C(Oc1ccc([N+](=O)[O-])cc1)c1ccc2ccccc2n1	-0.2%	4.02%
COc1ccc(C2COC(=O)C2=N)c(NC(=O)c2ccccc2)c1 (stereo not given)	-0.25%	4.45%
CN(CC(=O)Nc1cccc(F)c1)C(=O)C1CC(=O)N(CCc2ccccc2)C1 (stereo not given)	-0.05%	4.2%
C/C(=N/NC(=O)c1ccc(Br)o1)c1ccc(C)o1	-0.01%	4.27%
Cc1nc2cc(NC(=O)Nc3cccc(F)c3)ccc2n1C	1.98%	11.2% (active)
COc1ccc(C(=O)C[n+]2ccc(C)cc2)cc1	-0.34%	0.77%
COc1ccc(OCc2cc(C(=O)N3CCCC3)no2)c2ccccc12	0.67%	8.88% (active)

Compound	activation [1]	activation [2]
Cc1c(C=O)c2ccccc2n1CC(=O)O	-0.12%	1.56%
CCc1ccc(NC(=O)N2CCc3ccccc3C2)cc1	0.65%	7.24% (active)
COC(=O)C1=NN(c2ccccc2)C2C(=O)N(c3ccccc3OC)C(=O)C12 (stereo not given)	-0.15%	-0.03%
COc1ccc(C(=O)Nc2sc(C)c(C)c2CN2CCOCC2)cc1	0.23%	4.47%
CC(C)(C)NC(=O)C(c1ccncc1)N(C(=O)CNC(=O)c1ccco1)c1ccc2c(c1)OCO2 (stereo not given)	-0.43%	-0.59%
Cc1ccccc1Nc1nnc(SCC(=O)c2cc3ccccc3o2)s1	-0.11%	1.9%
Cc1ccnc(NC(=O)c2ccoc2C)c1	0.3%	3.77%
Cc1ccc(NN=Nc2nc3c([nH]2)c(=O)n(C)c(=O)n3C)cc1	-0.08%	3.07%
COc1ccccc1-c1nnc(NC(=O)c2ccc3ncsc3c2)o1	0.28%	10.3% (active)
Clc1cccc(-c2nc3nc4ccccc4nc3n2Cc2ccco2)c1	0.26%	5.41%
O=C(N/N=C\C1CC=CCC1)c1ccc(Br)o1 (stereo not given)	-0.16%	0.29%
Cc1ccc2nc(-c3ccccc3)c(CC3CCCCC3)n2c1	0.85%	9.61% (active)
CC(=O)N1CCN(c2ccccc2NC(=S)NC(=O)c2cc3ccccc3o2)CC1	-0.28%	1.71%
NS(=O)(=O)c1ccccc1NC(=O)c1c(O)c2ccccc2[nH]c1=O	1.36%	9.27% (active)
COc1cc2ccccc2cc1C(=O)Nc1ccccc1C	0.82%	9.11% (active)
O=C(Nc1ccc(Cl)cc1)C1c2cccc[n+]2CC(=O)N1Cc1ccc2c(c1)OCO2 (stereo not given)	-0.2%	2.78%
O=[N+]([O-])c1ccc2oc(-c3cccc(O)c3)nc2c1	1.82%	20% (active)
